This note sets out measurements from ChEMBL document CHEMBL1142626, “Insecticidal and mutagenic evaluation of two annonaceous acetogenins” (J Nat Prod, 2000).

Data set [1] deals with Salmonella typhimurium. The experiment in a line: Mutagenic activity in Salmonella Typhimurium TA102 assessed as number of revertants at 100 ug/plate in presence of Wistar rat S9 liver homogenate. The class given is toxicity, organism-based, Liver S9 fraction. The note with it: salmonella enterica subsp. enterica serovar typhimurium. The procedure, abridged:
(§1)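 Salmonella/microsome plate test, with or without S9 from livers of male Wistar rats (~200 g). Strain markers and spontaneous revertant counts were routinely verified. Revertants are reported as mean ± standard error of triplicate plates. Strain-specific positive controls were used, with 2-aminoanthracene for all strains when S9 was present.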

Data set [2] concerns Salmonella typhimurium. The data set is described as follows: Mutagenic activity in Salmonella Typhimurium TA102 assessed as number of revertants at 20 ug/plate in presence of Wistar rat S9 liver homogenate. The data set is classed as toxicity, organism-based, Liver S9 fraction. The following applies: salmonella enterica subsp. enterica serovar typhimurium. The gist of the method:
as §1

Data set [3] concerns Salmonella typhimurium. The experiment in a line: Mutagenic activity in Salmonella Typhimurium TA102 assessed as number of revertants at 1 ug/plate in absence of Wistar rat S9 liver homogenate. The data set is classed as toxicity, organism-based. The note with it: salmonella enterica subsp. enterica serovar typhimurium. The procedure, abridged: as §1
In data set [4] the test system is Salmonella typhimurium. The data set is described as follows: Mutagenic activity in Salmonella Typhimurium TA100 assessed as number of revertants at 10 ug/plate in absence of Wistar rat S9 liver homogenate. The data set is classed as toxicity, organism-based. The following applies: salmonella enterica subsp. enterica serovar typhimurium. The procedure, abridged:
as §1

The test system of data set [5] is Leptinotarsa decemlineata. The experiment in a line: Antifeedant effect against Leptinotarsa decemlineata assessed as feeding reduction at 100 ug/cm2 relative to control. Further details: scale not given: the % may be the effect or the level left. The data set is classed as functional. The gist of the method:
(§2)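 Choice test on leaf disks using adult L. decemlineata or newly emerged fifth-instar S. littoralis larvae. Five to 10 plates per treatment, three insects each. Uneaten leaf-disk area was measured by scanner. %FR = [1 − (treatment/control consumption)] × 100 per arena. Where FR exceeded 50%, EC50 was taken from linear regression of %FR on log dose.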

The subject of data set [6] is Spodoptera littoralis. The experiment in a line: Antifeedant effect against Spodoptera littoralis L6 larvae assessed as relative growth rate at 10 ug, po after 72 hrs. The data set is classed as functional. The procedure, abridged:
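Preweighed, newly emerged S. littoralis L6 larvae (20 per experiment) were orally cannulated with 10 µg in 2 µL DMSO; controls got solvent alone. Relative consumption and growth rates were calculated at 72 h on a dry-weight basis. Log-transformed weights were analysed by ANOVA with LSD tests.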

For data set [7], the system named is Salmonella typhimurium. The data set is described as follows: Bactericidal activity against Salmonella Typhimurium TA98 assessed as viability after 24 hrs in absence of Wistar rat S9 liver homogenate. The data set is classed as functional, organism-based. The following applies: Salmonella enterica subsp. enterica serovar Typhimurium. The procedure, abridged:
(§3)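 Viability assay: test solution or DMSO was mixed with diluted overnight culture and phosphate buffer (no S9) in top agar with histidine/biotin. The mixture was spread on nutrient agar and incubated 24 h at 37 °C. Colonies were counted to give viable bacteria per mL; positive and negative controls included; triplicate.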

In data set [8] the test system is Salmonella typhimurium. The data set is described as follows: Mutagenic activity in Salmonella Typhimurium TA102 assessed as number of revertants at 100 ug/plate in absence of Wistar rat S9 liver homogenate. The data set is classed as toxicity, organism-based. The note with it: salmonella enterica subsp. enterica serovar typhimurium. The procedure, abridged:
as §1

The subject of data set [9] is Salmonella typhimurium. The data set is described as follows: Bactericidal activity against Salmonella Typhimurium TA102 assessed as viability after 24 hrs in absence of Wistar rat S9 liver homogenate. The class given is functional, organism-based. The note with it: Salmonella enterica subsp. enterica serovar Typhimurium. The gist of the method:
as §3

Data set [10] has as its system Leptinotarsa decemlineata. The experiment in a line: Antifeedant effect against Leptinotarsa decemlineata assessed as feeding reduction. The class given is functional, organism-based. The gist of the method: as §2
Data set [11] has as its system Salmonella typhimurium. The data set is described as follows: Mutagenic activity in Salmonella Typhimurium TA98 assessed as number of revertants at 10 ug/plate in presence of Wistar rat S9 liver homogenate. The note with it: salmonella enterica subsp. enterica serovar typhimurium. The data set is classed as toxicity, organism-based, Liver S9 fraction. The procedure, abridged:
as §1

The test system of data set [12] is Salmonella typhimurium. The experiment in a line: Mutagenic activity in Salmonella Typhimurium TA98 assessed as number of revertants at 20 ug/plate in presence of Wistar rat S9 liver homogenate. The following applies: salmonella enterica subsp. enterica serovar typhimurium. The data set is classed as toxicity, organism-based, Liver S9 fraction. The procedure, abridged: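 Salmonella/microsome plate test (Ames) in strain TA98, with genetic markers and spontaneous revertant counts verified routinely. Run with and without S9 mix, the S9 being liver postmitochondrial supernatant from male Wistar rats of about 200 g. Doses ran from 0.01 to 100 µg/plate. Revertants are the mean of triplicate plates with standard error. Positive controls were 0.5 µg 4-nitroquinoline-N-oxide without S9 and 15 µg 2-aminoanthracene with S9.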

For data set [13], the system named is Salmonella typhimurium. The data set is described as follows: Mutagenic activity in Salmonella Typhimurium TA102 assessed as number of revertants at 50 ug/plate in absence of Wistar rat S9 liver homogenate. The note with it: salmonella enterica subsp. enterica serovar typhimurium. The data set is classed as toxicity, organism-based. The gist of the method: as §1

The test system of data set [14] is Salmonella typhimurium. The experiment in a line: Bactericidal activity against Salmonella Typhimurium TA100 assessed as viability after 24 hrs in absence of Wistar rat S9 liver homogenate. The class given is functional, organism-based. The note with it: Salmonella enterica subsp. enterica serovar Typhimurium. The procedure, abridged: as §3
The test system of data set [15] is Salmonella typhimurium. The data set is described as follows: Mutagenic activity in Salmonella Typhimurium TA100 assessed as number of revertants at 50 ug/plate in absence of Wistar rat S9 liver homogenate. The following applies: salmonella enterica subsp. enterica serovar typhimurium. The class given is toxicity, organism-based. The procedure, abridged:
as §1

Data set [16] relates to Salmonella typhimurium. The experiment in a line: Mutagenic activity in Salmonella Typhimurium TA100 assessed as number of revertants at 10 ug/plate in presence of Wistar rat S9 liver homogenate. The data set is classed as toxicity, organism-based, Liver S9 fraction. The following applies: salmonella enterica subsp. enterica serovar typhimurium. The procedure, abridged:
as §1

For data set [17], the system named is Myzus persicae. The experiment in a line: Insecticidal activity against Myzus persicae assessed as increase in mortality at 100 ug/cm2 observed daily for 4 days. The data set is classed as functional, organism-based. The procedure, abridged: (§4)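 No-choice test: 20 boxes, each with five same-age apterous adult M. persicae (100 insects). Nymphs produced in the first 48 h were separated from adults and kept in similarly treated boxes. Both were observed daily for 4 days for mortality. Analysed by contingency tables and LSD test.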

In data set [18] the test system is Myzus persicae. The experiment in a line: Insecticidal activity against Myzus persicae assessed as increase in mortality at 50 ug/cm2 observed daily for 4 days. The data set is classed as functional, organism-based. The gist of the method:
as §4

Data set [19] has as its system Leptinotarsa decemlineata. The data set is described as follows: Antifeedant effect against Leptinotarsa decemlineata assessed as feeding reduction at 10 ug/cm2. The class given is functional, organism-based. The procedure, abridged:
as §2

For data set [20], the system named is Spodoptera littoralis. The experiment in a line: Antifeedant effect against Spodoptera littoralis assessed as feeding reduction at 100 ug/cm2 relative to control. Further details: scale not given: the % may be the effect or the level left. The data set is classed as functional. The procedure, abridged:
as §2

For the compound `CCCCCCCCCCCC[C@@H](O)[C@H]1CC[C@H]([C@H](O)CCCC[C@H](O)CCCCC[C@@H](O)CC2=CC(C)OC2=O)O1` (stereo partly specified) [ANNONACIN], the Activity in the data set on Salmonella typhimurium [1] is 437; in the data set with Salmonella typhimurium [2] it was 432; in the data set on Salmonella typhimurium [3], 277; in the data set with Salmonella typhimurium [4] it was 104; in [5], 93%; in the data set on Spodoptera littoralis [6] it was 3.44 mg. Further, the Activity entry with Salmonella typhimurium [7] is “Non-toxic”; with Salmonella typhimurium [8], 126; in the data set with Salmonella typhimurium [9] it was “Non-toxic”; in the data set with Salmonella typhimurium [11], 19; with Salmonella typhimurium [12], 26; with Salmonella typhimurium [13], 169. In addition, the Activity entry in the data set on Salmonella typhimurium [14] is “Non-toxic”; in the data set with Salmonella typhimurium [15], 85; in the data set on Salmonella typhimurium [16], 145. For the same compound, the EC50 in data set [10] was 10 microg/cm2.

As to `CCCCCC[C@H](O)CCC[C@H](O)[C@H]1CC[C@H]([C@H]2CC[C@H]([C@H](O)CCCCCCCCCCCCC3=C[C@H](C)OC3=O)O2)O1` [SQUAMOCIN], the Activity with Salmonella typhimurium [1] was 88; in the data set on Salmonella typhimurium [2] it was 139; with Salmonella typhimurium [3] it was 182; with Myzus persicae [17], “Non-toxic”; in the data set with Myzus persicae [18] it was “Non-toxic”; in the data set on Salmonella typhimurium [4] it was 69. Further, the Activity with Spodoptera littoralis [6] is 3.36 mg; with Salmonella typhimurium [8] it was 80; in data set [19], “Toxic”; in the data set with Salmonella typhimurium [11] it was 41; in the data set on Spodoptera littoralis [20] it was below 40%; in the data set on Salmonella typhimurium [12], 43. Also, the figures for the Activity in the data set with Salmonella typhimurium [13], in the data set on Salmonella typhimurium [15] and with Salmonella typhimurium [16] were 93, 39 and 142, respectively.
